Reference: publication PMC3262452 (Virology, 2011)
Where two headings read alike, the source gives them in different places. Marks after values point to notes of the source that are not given here.

Columns and labels:
WT HIV = experiment: microbe, parasite or virus in culture; format: cell-based, HIV-1
AZT-R HIV = experiment: microbe, parasite or virus in culture; format: cell-based, HIV-1
wt HIV-1 RT RNase H = wt HIV-1 RT RNase H (Human immunodeficiency virus type 1 group M subtype B, UniProt P04585); experiment: In vitro RT-RNase H activity; format: biochemical; conditions: read-out: IC50 RT-RNase H, recombinant HIV-1 RT
HIV-1 RT DNA polymerase = HIV-1 RT DNA polymerase (Human immunodeficiency virus type 1 group M subtype B, UniProt P04585); experiment: In vitro RT RNA-dependent DNA polymerase activity; format: biochemical; conditions: read-out: IC50 RT-DNA polymerase, recombinant HIV-1 RT
HOS cells [1] = experiment: XTT cell viability assay; format: cell-based, human; conditions: read-out: CC50 XTT
Method in brief: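 HOS cells were grown in DMEM with 3.5% fetal bovine serum, 3.5% newborn calf serum and penicillin/streptomycin, then exposed to test compounds. Viability was measured with a commercial XTT kit, in which mitochondrial enzymes reduce the tetrazolium to an orange product read by absorbance. CC50 is the concentration killing half the HOS cells. Runs were done once or twice.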

HOS cells [2] = experiment: ATP based luciferase assay; format: cell-based, human; conditions: for CC50: read-out: CC50 ATP-lite, HOS cells
[3] = Human immunodeficiency virus 1, HOS, read-out: 3TC IC50
[4] = Human immunodeficiency virus 1, HOS, read-out: AZT IC50
[5] = Human immunodeficiency virus 1, HOS, read-out: AZT IC50 + NaN3
[6] = read-out: IC50 WT HIV, RNHI alone, HOS cells, luciferase based assay
[7] = read-out: IC50 AZT-R HIV, RNHI alone, HOS cells, luciferase based assay

Compound | effect of RNHI on the AZT IC50 (fold increase) (WT HIV) | IC50 (WT HIV; [6]) [µM] | effect of RNHI on the AZT IC50 (fold increase) (AZT-R HIV) | IC50 (AZT-R HIV; [7]) [µM] | IC50 (wt HIV-1 RT RNase H) [µM] | IC50 (HIV-1 RT DNA polymerase) [µM] | CC50 (HOS cells [1]) [µM] | CC50 (HOS cells [2]) [µM] | other results
Nc1ccn([C@H]2CS[C@@H](CO)O2)c(=O)n1 [3TC, 2', 3'-dideoxy-3'-thiacytidine, reference compound] | – | – | – | – | – | – | – | – | Fold decrease of 3TC IC50 by NVP (WT HIV): 2 fold; IC50 (WT HIV; [3]): 8 ± 3 µM; Fold decrease of 3TC IC50 by NVP (AZT-R HIV): ~2 fold; IC50 (AZT-R HIV; [3]): 24 ± 14 µM
Cc1cn([C@H]2C[C@H](N=[N+]=[N-])[C@@H](CO)O2)c(=O)[nH]c1=O [AZT, zidovudine, reference compound] | – | – | – | – | – | – | – | – | IC50 (WT HIV; [4]): 0.004 ± 0.003 µM; IC50 (WT HIV; [5]): 0.004 ± 0.002 µM; Fold decrease of AZT IC50 by NVP (WT HIV; WT HIV, 40 nM NVP, not statistically significant): 1 fold; Fold decrease of AZT IC50 by NaN3 (WT HIV; WT HIV, 0.5 mM NaN3, not statistically significant): 0 fold; Fold decrease of AZT IC50 by NVP (AZT-R HIV; AZT-R HIV, 40 nM NVP, not statistically significant): 2 fold; Fold decrease of AZT IC50 by NaN3 (AZT-R HIV; AZT-R HIV, 0.5 mM NaN3, not statistically significant): 1.4 fold; IC50 (AZT-R HIV; [4]): 0.041 ± 0.038 µM; IC50 (AZT-R HIV; [5]): 0.056 ± 0.037 µM
O=C1S/C(=C\c2ccc(O)c(O)c2)C(=O)N1c1ccc(O)cc1 [F0444-0019] | ~ 5 fold | 24 | ~ 5 fold | 28 | 5 ± 1.8 | 18.5 ± 5.9 | 24 ± 3 | 14 ± 6 | effect of RNHI on the 3TC IC50 (fold increase) (WT HIV): ~ 3 fold; effect of RNHI on the 3TC IC50 (AZT-R HIV): insignificant; % ATP relative to untreated HOS (HOS cells [2]; 20 μM): 36 ± 10%
O=C1NC(=Nc2ccccc2O)S/C1=C/c1ccc(O)c(O)c1 [F0888-0058] | no significant effect | 34 | 2 fold | 30 | 5 ± 2.6 | 29.6 ± 1.4 | 16 ± 5 | 14 ± 3 | effect of RNHI on the 3TC IC50 (fold increase) (WT HIV): ~ 1.7 fold; effect of RNHI on the 3TC IC50 (AZT-R HIV): did not see a significant effect; % ATP relative to untreated HOS (HOS cells [2]; 20 μM): 41 ± 4%
Cc1c[nH]c2c1C(c1ccc(O)c(O)c1)C(C#N)=C(N)O2 (stereo not shown) [F0915-1507] | no significant effect | 50 | no significant effect | 49 | 5.8 ± 2.2 | > 100 | 52 | 44 ± 14 | % ATP relative to untreated HOS (HOS cells [2]; 50 μM, one or two assays): 46^a %
O=C(CSc1ncccc1C(=O)O)c1ccc(O)c(O)c1 [F3253-0041] | little to no effect | 70 | decreased the AZT IC50 | 59 | 2.9 ± 1.1 | > 100 | 370 | 160 | % ATP relative to untreated HOS (HOS cells [2]; 70 μM, one or two assays): 92^a %
O=C(O)CC1CC(=O)Oc2c1ccc(O)c2O (stereo not shown) [F3284-8495] | little to no effect | 58 | decreased the AZT IC50 | 54 | 3.3 ± 0.7 | > 100 | 120 | 67 | % ATP relative to untreated HOS (HOS cells [2]; 70 μM, one or two assays): 87^a %
Cc1ccnc2c1NC(=O)c1cccnc1N2C1CC1 [NVP, nevirapine, reference compound] | – | – | – | – | – | – | – | – | reduction of infectivity of the virus stock (WT HIV; 40 nM NVP, HOS cells): ~ 60%; IC50 (AZT-R HIV; Human immunodeficiency virus 1, HOS, read-out: IC50 of NVP for blocking replication): 0.027 ± 0.001 µM
[N-]=[N+]=[N-].[Na+] [NaN3, sodium azide, reference compound] | – | – | – | – | – | – | – | – | effect of NaN3 on the IC50 for AZT (WT HIV): no significant effect; effect of NaN3 on the IC50 for AZT (AZT-R HIV): no significant effect; % ATP relative to untreated HOS (HOS cells [2]; 0.5 mM): 31 ± 8%; reduction of the level of ATP in HOS cells (HOS cells [2]; 0.5 mM NaN3): ~ 70%
